Data published in ChEMBL document CHEMBL2311356, “The effect of 17-N substituents on the activity of the opioid κ receptor in nalfurafine derivatives” (Bioorg Med Chem Lett, 2013).

Experiments:
[1] = molecular target: Kappa-type opioid receptor (Cavia porcellus, UniProt P41144); test: Displacement of [3H]U69593 from kappa opioid receptor in guinea pig cerebellum after 1 hr by liquid scintillation counting analysis
Summary of the method: (§1)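 Radioligand displacement from membranes used [³H]DAMGO for μ and [³H]DPDPE for δ, both on mouse whole brain without cerebellum. For κ it used [³H]U-69,593 on guinea pig cerebellum. Values are means of three samples.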

[2] = molecular target: T1, Kappa-type opioid receptor (Homo sapiens, UniProt P41145); test: Agonist activity at human recombinant kappa opioid receptor expressed in CHO cells after 2 hrs by [35S]-GTPgammaS binding assay; format: functional, cell-based
Summary of the method: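 CHO cell membranes carrying the recombinant human κ receptor were incubated with [³⁵S]GTPγS, GDP and the test agent. Values are means of four samples.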

[3] = molecular target: T1, Kappa-type opioid receptor; test: Agonist activity at human recombinant kappa opioid receptor expressed in CHO cells after 2 hrs by [35S]-GTPgammaS binding assay relative to control; format: functional, cell-based
Summary of the method: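 CHO cell membranes carrying the recombinant human κ receptor were incubated with [³⁵S]GTPγS, GDP and the test agent. U-69,593 served as the reference κ agonist. Values are means of four samples.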

[4] = molecular target: Delta-type opioid receptor (Mus musculus, UniProt P32300); test: Displacement of [3H]DPDPE from delta opioid receptor in mouse whole brain membranes without cerebellum after 1 hr by liquid scintillation counting analysis; format: cell membranes, Membrane; summary of the method: as §1
Mu-type opioid receptor = Mu-type opioid receptor (Mus musculus, UniProt P42866); test: Displacement of [3H]DAMGO from mu opioid receptor in mouse whole brain membranes without cerebellum after 1 hr by liquid scintillation counting analysis; format: cell membranes, Membrane; summary of the method: as §1
[5] = Selectivity ratio of Ki for delta opioid receptor in mouse whole brain membranes without cerebellum to Ki for kappa opioid receptor in guinea pig cerebellum; format: cell membranes
[6] = Selectivity ratio of Ki for mu opioid receptor in mouse whole brain membranes without cerebellum to Ki for kappa opioid receptor in guinea pig cerebellum; format: cell membranes

Chain of Mu-type opioid receptor (P42866 whole entry): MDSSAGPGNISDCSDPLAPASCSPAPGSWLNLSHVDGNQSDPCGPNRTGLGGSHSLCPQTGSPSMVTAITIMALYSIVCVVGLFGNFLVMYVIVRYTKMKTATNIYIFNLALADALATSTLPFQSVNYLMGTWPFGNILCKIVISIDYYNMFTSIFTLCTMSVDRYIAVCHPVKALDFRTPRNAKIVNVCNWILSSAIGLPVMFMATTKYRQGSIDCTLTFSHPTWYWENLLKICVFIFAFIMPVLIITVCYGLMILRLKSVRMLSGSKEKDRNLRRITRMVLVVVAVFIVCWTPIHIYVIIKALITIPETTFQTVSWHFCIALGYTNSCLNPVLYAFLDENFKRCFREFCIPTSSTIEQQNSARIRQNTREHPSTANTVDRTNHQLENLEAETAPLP
T1 sequence (P41145 whole entry): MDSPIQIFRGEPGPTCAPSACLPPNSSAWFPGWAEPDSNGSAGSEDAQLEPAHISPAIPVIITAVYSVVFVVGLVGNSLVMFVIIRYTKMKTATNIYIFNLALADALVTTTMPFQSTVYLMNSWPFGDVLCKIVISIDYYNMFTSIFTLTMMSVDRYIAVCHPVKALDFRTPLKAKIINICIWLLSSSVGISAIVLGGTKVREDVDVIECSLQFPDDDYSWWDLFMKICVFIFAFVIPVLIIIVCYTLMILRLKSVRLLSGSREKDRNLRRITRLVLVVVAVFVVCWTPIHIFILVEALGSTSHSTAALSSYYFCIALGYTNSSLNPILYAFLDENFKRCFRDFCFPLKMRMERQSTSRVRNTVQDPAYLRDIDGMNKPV
Chain of Kappa-type opioid receptor (Cavia porcellus, UniProt P41144) (P41144 whole entry): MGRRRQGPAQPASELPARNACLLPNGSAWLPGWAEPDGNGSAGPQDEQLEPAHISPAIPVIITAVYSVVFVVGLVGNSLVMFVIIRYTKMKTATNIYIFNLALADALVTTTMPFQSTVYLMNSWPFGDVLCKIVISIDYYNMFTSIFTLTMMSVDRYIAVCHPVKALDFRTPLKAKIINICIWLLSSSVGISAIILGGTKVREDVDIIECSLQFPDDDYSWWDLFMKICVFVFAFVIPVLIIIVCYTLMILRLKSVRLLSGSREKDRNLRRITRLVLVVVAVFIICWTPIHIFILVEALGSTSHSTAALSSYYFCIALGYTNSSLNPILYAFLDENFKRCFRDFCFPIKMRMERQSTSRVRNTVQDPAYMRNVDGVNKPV
Chain of Delta-type opioid receptor (P32300 whole entry): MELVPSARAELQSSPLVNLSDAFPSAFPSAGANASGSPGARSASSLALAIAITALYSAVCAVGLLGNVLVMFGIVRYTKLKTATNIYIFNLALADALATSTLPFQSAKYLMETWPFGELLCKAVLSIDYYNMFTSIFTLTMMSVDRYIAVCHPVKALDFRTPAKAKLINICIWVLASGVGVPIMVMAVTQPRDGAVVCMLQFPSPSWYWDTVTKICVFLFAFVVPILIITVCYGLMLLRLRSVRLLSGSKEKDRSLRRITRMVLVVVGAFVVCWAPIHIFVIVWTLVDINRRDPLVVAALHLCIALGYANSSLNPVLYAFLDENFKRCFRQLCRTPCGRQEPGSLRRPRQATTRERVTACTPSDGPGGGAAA

SMILES | Ki [1] [nM] | EC50 [2] [nM] | Emax [3] [%] | Ki [4] [nM] | Ki (Mu-type opioid receptor) [nM] | Ratio Ki [5] | Ratio Ki [6]
CN(CCC[C@]1(O)[C@H]2CCN(CC(F)F)[C@@H]1Cc1ccc(O)c(O)c12)C(=O)/C=C/c1ccoc1 | 2.19 | 22.4 | 101 | > 1000 | > 1000 |  | 
CCN1CC[C@H]2c3c(ccc(O)c3O)C[C@@H]1[C@]2(O)CCCN(C)C(=O)/C=C/c1ccoc1 | 0.625 | 3.79 | 97.4 | 512 | 11 | 818 | 17.6
CC(C)CN1CC[C@H]2c3c(ccc(O)c3O)C[C@@H]1[C@]2(O)CCCN(C)C(=O)/C=C/c1ccoc1 | 0.59 | 8.07 | 99.5 | 514 | 46.2 | 872 | 78.4
CCCN1CC[C@H]2c3c(ccc(O)c3O)C[C@@H]1[C@]2(O)CCCN(C)C(=O)/C=C/c1ccoc1 | 0.328 | 2.72 | 86.5 | 176 | 19.2 | 537 | 58.4
CN(CCC[C@]1(O)[C@H]2CCN(CC(F)(F)F)[C@@H]1Cc1ccc(O)c(O)c12)C(=O)/C=C/c1ccoc1 | 4.58 | 32.2 | 89 | > 1000 | > 1000 |  | 
CN(CCC[C@]1(O)[C@H]2CCN(CCF)[C@@H]1Cc1ccc(O)c(O)c12)C(=O)/C=C/c1ccoc1 | 0.507 | 2.23 | 95.2 | > 1000 | 8.39 |  | 16.6
CN(CCC[C@]1(O)[C@H]2CCN(C)[C@@H]1Cc1ccc(O)c(O)c12)C(=O)/C=C/c1ccoc1 | 0.735 | 11.3 | 90.4 | 35.7 | 2.77 | 48.6 | 3.77
CN(C(=O)/C=C/c1ccoc1)[C@@H]1CC[C@@]2(O)[C@H]3Cc4ccc(O)c5c4[C@@]2(CCN3CC2CC2)[C@H]1O5 |  |  | 98.1 |  |  |  | 
